A selection: hits, their analogues and other compounds. The true share with any hit is near 2.6%.
TCR-CD3 inh – inhibitors of human TCR-CD3 interaction, primary screen, biochemical, fluorescence, TAMRA-labeled TCR probe; 360,000 tested, 0.37% active; inhibition, % at 9.4 µM; T-cell receptor (TCR); AID 651800, 2012; in the data active = inhibition above about 19%;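 note: recombinant mutant TCR 2C K166C tagged with TAMRA read by polarization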
SIAE inh – human SIAE inhibitors, primary screen, biochemical, fluorescence polarization, FP-Rh probe, 1536-well HTS | Sialate O-acetylesterase (Homo sapiens), Q9HAT2 | SIAE FP-Rh probe binding | inhibition, % at 9.66 µM | 370,000 tested, 0.69% active;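 active = inhibition above a cutoff: mean of compounds within the control limits plus 3 SD of those, cut at about 17% in these data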
PRMT1 inh – PRMT1 methyltransferase inhibitors, primary screen, biochemical, fluorescence polarization; Protein arginine N-methyltransferase 1 (Homo sapiens), Q99873; recombinant PRMT1, activity-based probe fluorescence polarization; inhibition, % at 2.79 µM; 370,000 tested, 1.3% active;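 active = inhibition above about 21% made by adding two undisclosed values, limit read from the data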
HTRA1 inh – HTRA1 serine protease inhibitors, primary screen, biochemical, fluorescence polarization, HTS; recombinant HTRA1, FP-rhodamine activity-based probe; 340,000 tested, 0.5% active; inhibition, % at 5.96 µM; AID 504803, 2011; in the data active = inhibition above about 36%
mABHD4 FP – ABHD4 inhibitors, primary screen, biochemical, fluorescence polarization, mouse; (Lyso)-N-acylphosphatidylethanolamine lipase (Mus musculus), Q8VD66; purified mABHD4, FP-Rh probe fluorescence polarization; inhibition, % at 8.92 µM; 370,000 tested, 0.54% active;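 active = inhibition exceeding the mean over every tested compound plus 3 SD, cut at about 30% in these data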
Target sequence (Q8VD66 whole entry, looked up): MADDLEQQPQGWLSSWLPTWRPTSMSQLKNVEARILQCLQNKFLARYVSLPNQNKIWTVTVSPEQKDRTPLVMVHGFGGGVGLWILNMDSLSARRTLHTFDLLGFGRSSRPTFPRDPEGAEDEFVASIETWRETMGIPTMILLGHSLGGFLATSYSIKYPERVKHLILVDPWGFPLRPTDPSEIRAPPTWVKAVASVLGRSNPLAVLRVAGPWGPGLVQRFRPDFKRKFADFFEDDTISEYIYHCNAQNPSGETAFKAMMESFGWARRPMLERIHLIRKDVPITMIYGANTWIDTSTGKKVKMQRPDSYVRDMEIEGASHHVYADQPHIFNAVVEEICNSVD
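Material: mouse ABHD4 enzyme, wild type; Benchmarks: S159A mutant high control, sample median low control; Buffer or medium: HEPES pH 7.0, NaCl, Pluronic buffer; Signal: fluorescence polarization; Read-out: percent inhibition of probe binding, normalized to plate controls; Timing: pre-incubation 45 min, probe exposure 60 min, at 25 °C; Dosing: 8.92 µM, single dose.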
ABHD4 confirm – ABHD4 inhibitors, retest, confirmation, biochemical, fluorescence polarization, mouse. 1,800 tested, 55% active. purified mABHD4, FP-Rh probe fluorescence polarization. shares compounds with mABHD4 FP. inhibition, % at 8.92 µM;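 active = mean inhibition across replicates above the hit cutoff set in the primary screen, cut at about 30% in these data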
Of the large screens only hits and unclear results are named; the others gave an inactive call (follow-up assays come after a bar, where shown); ! = a repeat was not active.

Cc1ccc(-n2c(SCC(=O)Nc3ccc(OCc4ccccc4)cc3)nnc2-c2cnccn2)cc1	none (no result: TCR-CD3 inh, HTRA1 inh)
O=C(N1CCC(C(O)(c2ccccc2)c2ccccc2)CC1)n1ncc(C(O)(c2ccccc2)c2ccccc2)n1	mABHD4 FP 70 (no result: TCR-CD3 inh, HTRA1 inh) | ABHD4 confirm 68
O=C(COc1ccccc1)N=C1SC2CS(=O)(=O)CC2N1c1ccc(F)cc1 (stereo not given)	mABHD4 FP 34 | ABHD4 confirm inactive
Cc1ccc(CNC(=O)c2ccc3c(=O)[nH]c4c(C(=O)NCC5CCCO5)sc(=S)n4c3c2)cc1 (stereo not given)	mABHD4 FP 33 | ABHD4 confirm 41
COc1ccc(OC)c(CN2C(=O)c3ccnn3CC2(C)c2nnnn2C2CCCC2)c1 (stereo not given)	none (no result: TCR-CD3 inh, HTRA1 inh)
CCC(CO)Oc1cc(NCc2ccc(C(C)(C)C)cc2)c2ncn(C(C)C)c2c1 (stereo not given)	mABHD4 FP 30 | ABHD4 confirm 34
Oc1cc2c(cc1O)C1c3ccc(O)c(O)c3OCC1(O)C2 (stereo not given)	TCR-CD3 inh 132, PRMT1 inh 55, mABHD4 FP 30 | ABHD4 confirm inactive
Fc1ccc(-c2n[nH]c(=S)n2N=Cc2cccc(OCc3ccccc3)c2)cc1	none (no result: TCR-CD3 inh, HTRA1 inh)
N#C/C(C(N)=O)=c1/ccc2c(c1)N1C3=C(CCCC3)CC3CCCCC31N=2 (stereo not given)	mABHD4 FP 49 (no result: HTRA1 inh) | ABHD4 confirm 49
CC(=O)C1CCC2C3CC=C4CC(SC(=N)N)CCC4(C)C3CCC12C (stereo not given)	mABHD4 FP 46 | ABHD4 confirm 38
Cc1ccn2c(NC3CCCCC3)c(-c3cccc(SC4CCCCC4)c3)nc2c1	mABHD4 FP 31! | ABHD4 confirm inactive
COC(=O)c1ccc(Cn2ccc3ccc(-c4ccc5ccn(C(=O)c6ccccc6OC)c5c4)cc32)cc1	none (no result: TCR-CD3 inh, HTRA1 inh)
CS(=O)(=O)c1ccc2nc(NC(=O)c3ccccc3)sc2c1	none
Cc1cccc(NC(=O)CSc2cn[nH]n2)c1	none
COc1cc(C2NCC(c3ccc(Cl)cc3Cl)c3c2[nH]c2ccccc32)cc(OC)c1OC (stereo not given)	mABHD4 FP 44 | ABHD4 confirm 59
Cc1ccc2nc(-c3ccc(NC(=O)CN(c4ccccc4C)S(C)(=O)=O)cc3)sc2c1	none
O=C(CCc1ccc(O)c(O)c1)N/N=C/c1cc2c(cc1[N+](=O)[O-])OCO2	mABHD4 FP 31 | ABHD4 confirm 38
COc1cc(/C=N/NC(=O)C(Cc2c[nH]c3ccccc23)NC(=O)OCc2ccccc2)cc([N+](=O)[O-])c1O (stereo not given)	SIAE inh 64, mABHD4 FP 45 | ABHD4 confirm 92
Nc1[nH]c(C(=O)c2ccccc2)c(-c2ccc(Cl)c(F)c2)c1C(=O)NCCc1c[nH]c2ccccc12	mABHD4 FP 40 (no result: HTRA1 inh) | ABHD4 confirm 43
C/C(=N\Nc1nc2ccccc2[nH]1)c1ccc(N2CCOCC2)cc1	mABHD4 FP 33 | ABHD4 confirm 30
CC(=O)Nc1ccc(S(=O)(=O)Nc2nccs2)cc1	none
CC1CCC2(CC1)CCC2NCc1ccc(Br)cc1 (stereo not given)	none (no result: TCR-CD3 inh, HTRA1 inh)
CCn1c(C)c(C(C)=O)c(N2CCN(C(c3ccccc3)c3ccccc3)CC2)nc1=S	none
CCOC(=O)c1sc2ccc(S(=O)(=O)N3CCOCC3)cc2c1N	none
CCOC(=O)CN1C(=O)CSc2ccc(S(=O)(=O)N3CCCC3)cc21	mABHD4 FP 35.2 | ABHD4 confirm inactive
CCOc1cccc2sc(NN)nc12	mABHD4 FP 71 | ABHD4 confirm 71
OCCNc1nc(Nc2ccc(Br)cc2)nc2ccccc12	SIAE inh 18, mABHD4 FP 34 (no result: HTRA1 inh) | ABHD4 confirm 47
COc1cccc(C=NN(C)c2c([N+](=O)[O-])cc(C(F)(F)F)cc2[N+](=O)[O-])c1O	mABHD4 FP 45.2 (no result: HTRA1 inh) | ABHD4 confirm 49.2

Screens from PubChem.
